In ChEMBL document CHEMBL1649306, “Arylimidamide DB766, a potential chemotherapeutic candidate for Chagas' disease treatment” (Antimicrob Agents Chemother, 2010) one finds Activity data, which are given here for 1 molecule.

Calls of active or inactive are those of the source. The rule behind the calls is not given here.

The test system of assay [1] is Trypanosoma cruzi. The assay is described as follows: Antitrypanosomal activity against Trypanosoma cruzi Y infected in Swiss-Webster mouse assessed as decrease in parasite-induced weight loss at 100 mg/kg/day, ip administered 5 days post-infection for 10 consecutive days measured on day 120. In kind it is functional, organism-based. The method, boiled down:
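Body weight of infected, treated mice followed from 0 to 120 dpi.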

Assay [2] relates to Trypanosoma cruzi. The assay is described as follows: Antitrypanosomal activity against Trypanosoma cruzi Y bloodstream forms infected in Swiss-Webster mouse assessed as decrease in cardiac parasite load at 100 mg/kg/day, ip administered 5 days postinfection for 10 alternate days measured after 14 days postinfection. In kind it is functional, Heart. More on the design: scale not given: the % may be the effect or the level left. The settings on record: route intraperitoneal.

Assay [3] has as its system Trypanosoma cruzi. The assay is described as follows: Antitrypanosomal activity against Trypanosoma cruzi Columbian bloodstream forms infected in C3H mouse assessed as decrease in parasite load at 25 mg/kg/day, ip administered 21 days postinfection measured on day 44. In kind it is functional. The settings on record: route intraperitoneal. More on the design: scale not given: the % may be the effect or the level left. The method, boiled down: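 C3H/He mice infected i.p. with 10^2 Colombian strain bloodstream forms. Treatment started at parasitemia onset (21 dpi) with daily doses for 10 treatments, 0.1 ml i.p. Parasitemia measured by the Pizzi-Brener method; n ≥ 6 parasitemic mice per group.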

Turning to `CC(C)Oc1cc(NC(=N)c2ccccn2)ccc1-c1ccc(-c2ccc(NC(=N)c3ccccn3)cc2OC(C)C)o1`, the outcome in the assay on Trypanosoma cruzi [1] was inactive. Moreover, the Activity in the assay on Trypanosoma cruzi [2] came out at 94%; in the assay with Trypanosoma cruzi [3], 73%.
